Measured values as given in ChEMBL document CHEMBL2311384, “Probing the steric requirements of the γ-aminobutyric acid aminotransferase active site with fluorinated analogues of vigabatrin” (Bioorg Med Chem, 2013).
The source made the active and inactive calls. No cut-off for these calls is given here.

How the values were obtained:
[1] = target: 4-aminobutyrate aminotransferase, mitochondrial (Sus scrofa) (UniProt P80147); assay: Time dependent inhibition of pig brain GABA-AT using GABA as substrate at 5 mM up to 150 mins
Chain of 4-aminobutyrate aminotransferase, mitochondrial (Sus scrofa) (P80147 whole entry): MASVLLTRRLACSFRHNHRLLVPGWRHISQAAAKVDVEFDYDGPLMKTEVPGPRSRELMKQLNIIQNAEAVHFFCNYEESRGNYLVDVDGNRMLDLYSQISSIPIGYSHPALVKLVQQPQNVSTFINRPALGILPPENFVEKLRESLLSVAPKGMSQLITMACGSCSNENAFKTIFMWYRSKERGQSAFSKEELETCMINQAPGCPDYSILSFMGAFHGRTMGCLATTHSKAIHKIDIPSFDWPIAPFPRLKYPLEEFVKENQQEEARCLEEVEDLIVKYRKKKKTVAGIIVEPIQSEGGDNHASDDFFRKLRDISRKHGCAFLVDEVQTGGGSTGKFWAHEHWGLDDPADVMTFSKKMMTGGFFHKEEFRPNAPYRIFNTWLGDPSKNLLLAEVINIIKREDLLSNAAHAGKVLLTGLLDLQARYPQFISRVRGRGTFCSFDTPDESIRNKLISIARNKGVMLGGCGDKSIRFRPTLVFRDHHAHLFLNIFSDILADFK
Summary of the method: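 Pig brain GABA-AT in 100 mM potassium phosphate pH 7.0 preincubated at 25 °C with β-mercaptoethanol, α-ketoglutarate and compound (5 mM final); aliquots taken at time points into assay solution (GABA, α-ketoglutarate, NADP+, pH 8.6) with excess SSADH; remaining activity from 340 nm NADPH absorbance rate.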

[2] = target: 4-aminobutyrate aminotransferase, mitochondrial (Sus scrofa) (UniProt P80147); assay: Reversible inhibition of pig brain GABA-AT using GABA as substrate at 23 mM
[3] = target: 4-aminobutyrate aminotransferase, mitochondrial (Sus scrofa) (UniProt P80147); assay: Activity at pig brain GABA-AT assessed as glutamate production at 3 mM preincubated for 20 mins relative to GABA
Summary of the method: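 GABA-AT purified from pig brain; substrate tested as turnover substrate in 100 mM potassium pyrophosphate pH 8.6 with α-ketoglutarate; glutamate formed detected by glutamate oxidase/horseradish peroxidase/Amplex Red fluorescence (ex 530, em 590 nm); scaled to glutamate standard curve (0–10 µM); highest rates, between 15 and 25 min, used.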

[4] = target: 4-aminobutyrate aminotransferase, mitochondrial (Sus scrofa, UniProt P80147); assay: Reversible inhibition of pig brain GABA-AT using GABA as substrate
Chain of 4-aminobutyrate aminotransferase, mitochondrial (P80147 whole entry): as above
Summary of the method: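 Pig brain GABA-AT, purified in-house, mixed with excess SSADH (from GABase), then inhibitor at several concentrations added in assay buffer: 87 mM potassium pyrophosphate pH 8.6, 6 mM GABA, 5 mM α-ketoglutarate, 1.25 mM NADP+, 3.3 mM β-mercaptoethanol. Rate read directly without preincubation as NADPH absorbance at 340 nm. IC50 from concentration-response fit; Ki via Cheng-Prusoff.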

| Ki [4] | Structure (SMILES) | inhibition [1] | inhibition [2] | Activity [3] |
| --- | --- | --- | --- | --- |
|  | C[C@@H](F)[C@H](N)CCC(=O)O | inactive | inactive | 0.02% |
| 40 µM | N[C@@H]1C=C[C@H](C(=O)O)C1 |  |  |  |
|  | C[C@H](F)[C@@H](N)CCC(=O)O | inactive | inactive | 0.11% |
|  | C[C@@H](F)[C@@H](N)CCC(=O)O | inactive | inactive | 0.32% |
